# In the library only some 3.8% were active in any assay of this set; here they are far more common.
# Beta cell apopt = inhibitors of cytokine-induced beta cell apoptosis, primary screen, luminescence; protection from apoptosis, % (no concentration beside the values); INS-1E cytokine-induced death, ATP luminescence, 48 h; percent of positive-control rescue, neutral wells zero; AID 435005, 2010; 300,000 compounds, 0.8% hits;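 active = Every replicate reaches about 75%, or at least half do and their mean reaches it too, limit read from the data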;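 also: 0% = cytokine-treated negative control wells and 100% = positive control rescue; higher means more ATP so stronger rescue from cytokine killing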
# CSC inhib = cancer stem cell viability inhibitors, primary screen, luminescence | inhibition, % at 7.5 µM | 300,000 compounds, 1.1% hits | cancer stem cell-like cells viability | AID 2717, 2010; in the data active = inhibition above about 75%; tested in HMLE shEcad cells
# MC4R ag barr = MC4R agonists recruiting beta-arrestin, primary screen, cell-based, luminescence, agonist arm of biased-ligand search | Melanocortin receptor 4 (Homo sapiens), P32245 | U2OS MC4R beta-arrestin complementation; percent of melanotan II response, DMSO zero | activation, % at 8.9 µM | 360,000 compounds, 0.98% hits | AID 540308, 2011;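 active = activation above a per-plate cutoff, the mean activation of sample wells on that plate plus 3 SD, cut at about 8% in these data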
# ANO1 block = TMEM16A chloride channel inhibitors, primary screen, cell-based, HTS | 310,000 compounds, 1.2% hits | AID 588511, 2011 | HEK293 TMEM16A/YFP iodide influx fluorescence, ionomycin | Anoctamin-1 (Mus musculus), Q8BHY3 | normalized B-score (activity score, 25-100; higher = stronger inhibition) at 10 µM;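 active = ratio plate-corrected score three or more library SD toward inhibition, starting fluorescence score within five deviations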;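 also: score derived from kinetic fluorescence span divided by baseline fluorescence per well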
# Target sequence (Q8BHY3 whole entry, looked up): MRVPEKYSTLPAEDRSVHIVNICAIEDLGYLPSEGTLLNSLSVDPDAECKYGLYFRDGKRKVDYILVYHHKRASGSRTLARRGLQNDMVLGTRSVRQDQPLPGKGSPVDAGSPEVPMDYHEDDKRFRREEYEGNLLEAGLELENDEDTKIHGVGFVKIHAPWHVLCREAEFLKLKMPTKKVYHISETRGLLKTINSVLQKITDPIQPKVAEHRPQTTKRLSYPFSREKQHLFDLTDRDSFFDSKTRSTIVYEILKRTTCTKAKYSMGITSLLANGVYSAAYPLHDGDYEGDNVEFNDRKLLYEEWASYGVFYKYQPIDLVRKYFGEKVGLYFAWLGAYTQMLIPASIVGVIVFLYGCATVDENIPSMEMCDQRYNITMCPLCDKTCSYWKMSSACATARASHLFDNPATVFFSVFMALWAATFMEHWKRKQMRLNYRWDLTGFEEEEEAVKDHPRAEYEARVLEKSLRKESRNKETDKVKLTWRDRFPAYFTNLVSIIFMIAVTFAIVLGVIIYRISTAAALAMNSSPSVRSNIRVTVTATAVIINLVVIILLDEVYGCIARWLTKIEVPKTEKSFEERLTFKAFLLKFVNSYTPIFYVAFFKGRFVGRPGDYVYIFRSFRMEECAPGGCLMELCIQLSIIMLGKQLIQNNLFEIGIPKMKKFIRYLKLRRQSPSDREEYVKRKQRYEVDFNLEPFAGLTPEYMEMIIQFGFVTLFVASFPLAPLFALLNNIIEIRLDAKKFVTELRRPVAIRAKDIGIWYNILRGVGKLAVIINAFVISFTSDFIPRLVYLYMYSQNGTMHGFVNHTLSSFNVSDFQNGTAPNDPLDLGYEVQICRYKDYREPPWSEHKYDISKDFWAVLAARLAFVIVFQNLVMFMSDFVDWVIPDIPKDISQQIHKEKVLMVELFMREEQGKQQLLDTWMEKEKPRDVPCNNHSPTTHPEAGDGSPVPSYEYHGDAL
# MC4R antag cAMP = MC4R antagonists of cAMP signaling, primary screen, cell-based, TR-FRET, antagonist arm of biased-ligand search; AID 540295, 2011; MC4R-expressing cells, MTII-stimulated cAMP, LANCE TR-FRET; Melanocortin receptor 4 (Homo sapiens), P32245; inhibition, % at 6.5 µM; 360,000 compounds, 0.48% hits;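 active = inhibition above its plate's cutoff, the mean of tested wells on that plate plus 3 SD, cut at about 29% in these data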;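 also: 0% = Melanotan II alone and 100% = Melanotan II plus saturating MCL0020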
#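 Material: human MC4R-expressing U2OS cells. Probe or stimulus: Melanotan II challenge. Dosing: 6.5 µM single dose. Times: 30-min compound, 1-h challenge, 1-h detection, room temperature. Technique: TR-FRET with Eu-cAMP and labeled anti-cAMP, 671 nm. Replication: singlicate.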
# ANO1 activ = TMEM16A chloride channel activators or potentiators, primary screen, cell-based, HTS | HEK293 TMEM16A/YFP-H148Q/I152L, iodide quench fluorescence; active compounds read low | B-score at 10 µM | 340,000 compounds, 0.3% hits | AID 623877, 2012;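 active = fluorescence-ratio B-score plate-corrected deviation score at least 3 library SD below zero, with starting fluorescence score within 5 deviations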;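 also: channel opened by trigger with iodide after compound preincubation; score built on the fluorescence ratio of max minus min over baseline; more negative score means more quench and so TMEM16A activation or potentiation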
# * hit, by the source's call; i = inactive; / = not tested or not shown.
SMILES,Beta cell apopt,CSC inhib,MC4R ag barr,ANO1 block,MC4R antag cAMP,ANO1 activ
CC1=NOC(=O)/C1=C\c1ccc(-c2cccc(Cl)c2)o1,-13.0,63.4,-4.5,100*,6.7,i
CC(=O)Nc1ccc(S(=O)(=O)N(C)c2ccc(OCC(=O)NCCc3ccccc3F)cc2)cc1,/,/,-0.6,/,4.9,i
CCN(Cc1ccccc1)c1ccccc1,/,/,0.2,/,10.2,i
O=[N+]([O-])c1ccc(O)c(/C=N/NC(=S)Nc2ccc(Cl)cc2Cl)c1,121.1*,76.1*,-5.3,i,13.8,i
O=C(C=Cc1ccccc1Cl)c1ccccc1,/,/,-1.0,/,18.4,i
Cn1nc(CC#N)c2c(=N)n(N)cnc21,/,/,-1.2,/,-2.4,i
O=C(Nc1cccc(Br)c1)c1ccc(CN2CCc3ccccc3C2)cc1,-2.7,25.4,3.1,25*,1.7,i
Cc1ccc(NC(=O)/C=C/c2ccc3c(c2)OCO3)nc1,-5.2,109.6*,-1.6,i,-10.2,i
O=C(CSc1ccc(-c2ccc3c(c2)OCO3)nn1)Nc1nccs1,-0.6,-8.3,9.5*,i,2.5,i
O=C1c2cc(Br)ccc2N(Cc2ccc(Br)cc2)S(=O)(=O)C1c1cc(Cl)c(Cl)cc1[N+](=O)[O-] (stereo unspecified),9.2,108.4*,0.5,/,4.9,i
Cc1cc(C)c(S(=O)(=O)/N=C2/C=C(Sc3ncn[nH]3)C(=O)c3ccccc32)cc1C,129.3*,103.2*,-3.7,i,61.7*,i
COc1ccc(CC(=O)Nc2ccc(S(=O)(=O)N3CCCCC3)cc2)cc1OC,6.9,10.1,0.6,i,2.8,i
O=C(NCC1(c2ccccc2)CCCC1)C1(c2ccccc2)CCCC1,4.3,15.3,0.7,100*,19.9,i
CC(C)(C)c1ccc(-n2nc(C(N)=O)c(O)cc2=O)cc1,/,-4.6,1.8,i,-7.6,i
Cc1cc(/C=C2\SC(=S)N(C)C2=O)c(C)n1-c1ccc(O)cc1,-4.8,41.2,4.3,i,22.6,i
COC(=O)c1ccccc1-c1c2ccc(=N)cc-2oc2cc(N)ccc12,98.6*,/,-1.8,/,-7.9,/
COc1cc(/C=N/NC(=O)c2ccc(COc3cc(C)ccc3C(C)C)cc2)cc(OC)c1O,28.2,21.7,3.2,i,26.9,i
O=c1[nH]c(-c2ccc(F)cc2)nc2c1sc(=S)n2-c1ccccc1,37.6,18.4,-2.7,i,-2.4,i
CCOC(=O)N1CCN(c2ccc(C(=O)c3cccc(F)c3)cc2)CC1,-1.9,76.1*,-0.5,25*,14.5,i
CCCc1cc(=O)[nH]c(SCC(=O)N2CCOCC2)n1,-2.2,-13.8,-1.1,i,3.8,i
Cc1cc(O)c(C(C)C)cc1NC(=O)Nc1ccc([N+](=O)[O-])cc1,/,/,1.3,/,-4.0,i
Cn1c(-c2cccc([N+](=O)[O-])c2)cnc1NCc1cccc(F)c1,-3.7,5.0,0.0,i,13.3,i
COc1nc(NCCc2ccc(OC)c(OC)c2)nc(OC)n1,-3.5,-5.6,2.4,i,-7.3,i
CN(C)S(=O)(=O)c1cccc(CSCc2cccc(S(=O)(=O)N(C)C)c2)c1,107.6*,9.2,0.5,i,1.4,i
Cc1c(C(=O)Nc2cccc([N+](=O)[O-])c2)cnn1-c1ccccc1,/,5.8,-1.2,i,9.9,i
SMILES,Beta cell apopt,CSC inhib,MC4R ag barr,ANO1 block,MC4R antag cAMP,ANO1 activ
Cc1ccc(C(NC(=O)C(C)C)c2cc([N+](=O)[O-])c3cccnc3c2O)cc1 (stereo unspecified),61.2,144.4*,-3.6,i,5.0,i
O=S(=O)(c1ccccc1)n1ccc(-c2cnc(-c3ccccc3)s2)n1,2.8,17.5,-0.7,i,0.5,i
C=C(C)CSc1nnc2[nH]c(=O)cc(N)n12,-4.2,-11.1,-2.1,i,3.9,-6.43*
COC(=O)C1=C(C(=O)OC)[C@]2([C@H]3CC=CCN[C@@H](Cc4ccccc4)C(=O)N3Cc3ccccc3)C=C[C@H]1O2,/,/,0.4,/,6.4,-10.4*
Cc1ccc(SCc2ccc(C(=O)Nc3cc([N+](=O)[O-])ccc3C)cc2)cc1,/,/,22.8*,i,4.1,i
Cc1cc(C)cc(NC(=O)C2CCN(c3nccs3)CC2)c1,3.2,1.5,1.4,i,7.0,-14.4*
Cc1ccc(C(=O)OCc2cc(=O)n3c(C)csc3n2)s1,-1.6,/,-2.4,/,-3.1,i
Cc1ccc(S(=O)(=O)N/N=C/c2ccc(C(=O)O)cc2)cc1,-3.3,7.3,-0.3,i,-3.5,i
CCOC(=O)Cn1ccc2cc(S(=O)(=O)N3CCCC3)ccc21,/,/,1.8,/,4.9,/
Cc1cccc(-c2cc3nc4c(c(NCc5ccco5)n3n2)CCCC4)c1,33.2,116.8*,-2.8,i,13.7,i
CCSc1nc(-c2ccccc2)nc(C(Cl)Cl)n1,94.3*,99.8*,3.5,i,-4.2,i
Cc1cc(N/N=C/c2ccc(F)cc2)nc(-n2nc(C)cc2C)n1,109.9*,4.8,-1.2,i,-6.4,i
CC12C(=O)N(c3nccs3)C(=O)C1(C)C1CCC2O1 (stereo unspecified),/,/,1.1,/,4.6,/
CC1C(=O)CC(c2ccccc2)N(C)C1c1ccccc1 (stereo unspecified),/,-4.8,9.1*,i,4.9,i
C/C(=N\NC(=O)C(C)n1nc(C)c([N+](=O)[O-])c1C)c1ccccc1O (stereo unspecified),91.6*,15.3,-2.2,i,-8.5,i
Cc1cc(C(=O)N2CCC2(C)C(=O)NCc2cccc3ccccc23)nn1C (stereo unspecified),/,/,-0.2,/,11.8,/
Oc1ccc(/C=N/N2CCN(C3c4ccccc4-c4ccccc43)CC2)cc1,-5.1,48.5,6.3,i,12.6,i
C=CCn1c(Cc2c(C)[nH]c3ccccc23)nnc1SCC(=O)NCc1ccc(F)cc1,-5.2,-16.8,1.0,100*,0.3,i
Cc1csc(NC(=O)/C=C/c2ccc3c(c2)OCO3)n1,4.4,59.8,-0.6,i,3.3,i
Cc1cc(C)c(OCC(=O)N2CC=C(c3ccccc3)CC2)c(C)c1,-6.8,/,0.6,i,4.8,i
